Measurements taken from ChEMBL document CHEMBL4725360, “Optimization of Acetazolamide-Based Scaffold as Potent Inhibitors of Vancomycin-Resistant Enterococcus” (J Med Chem, 2020).
≈ marks a conversion by molar mass, not a printed value. Blank lines part the entries; values can stand above or below the compound they belong to. Calls of active or inactive are those of the source. The rule behind the calls is not given here.

Legend:
[1] = tested on: Enterococcus faecium; assay: Antibacterial activity against Enterococcus faecium HM965 incubated for 18 to 20 hrs under aerobic condition by CLSI protocol based broth microdilution assay; type: functional; conditions: time hrs 18-20
Procedure, shortened: (§1)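 Broth microdilution per CLSI. Strains grown aerobically overnight on trypticase soy agar at 37 °C. Inoculum set to 0.5 McFarland, diluted in trypticase soy broth to about 5 × 10⁵ CFU/mL. Agents serially diluted, plates incubated aerobically at 37 °C for 18–20 h. MIC is the lowest concentration with no visible growth. Compound stocks 10 mg/mL in DMSO.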

[2] = tested on: Enterococcus faecium; assay: Inhibition of carbonic anhydrase in Enterococcus faecium ATCC 700221 assessed as antibacterial activity incubated for 18 to 20 hrs in presence of ambient air by CLSI protocol based broth microdilution assay; conditions: time hrs 18-20
Procedure, shortened: (§2)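 CLSI broth microdilution: inoculum about 5 × 10⁵ CFU/mL in trypticase soy broth with serial dilutions of agents. Paired plates incubated at 37 °C for 18–20 h, one set in ambient air ("normal"), the other under 5% CO₂. MIC is the lowest concentration completely inhibiting visible growth.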

[3] = tested on: Enterococcus faecium; assay: Inhibition of carbonic anhydrase in Enterococcus faecium ATCC 700221 assessed as antibacterial activity incubated for 18 to 20 hrs in presence of 5% CO2 by CLSI protocol based broth microdilution assay; conditions: time hrs 18-20; procedure, shortened: as §2
[4] = tested on: Enterococcus faecium; assay: Antibacterial activity against Enterococcus faecium HM968 incubated for 18 to 20 hrs under aerobic condition by CLSI protocol based broth microdilution assay; type: functional; conditions: time hrs 18-20; procedure, shortened: as §1
[5] = tested on: Enterococcus faecium; assay: Antibacterial activity against Enterococcus faecium NR-28978 incubated for 18 to 20 hrs under aerobic condition by CLSI protocol based broth microdilution assay; type: functional; conditions: time hrs 18-20; procedure, shortened: as §1
[6] = tested on: Enterococcus faecium; assay: Antibacterial activity against Enterococcus faecium NR-31903 incubated for 18 to 20 hrs under aerobic condition by CLSI protocol based broth microdilution assay; type: functional; conditions: time hrs 18-20; procedure, shortened: as §1
[7] = tested on: Enterococcus faecium; assay: Antibacterial activity against Enterococcus faecium NR-32065 incubated for 18 to 20 hrs under aerobic condition by CLSI protocol based broth microdilution assay; type: functional; conditions: time hrs 18-20; procedure, shortened: as §1
[8] = tested on: Enterococcus faecium; assay: Antibacterial activity against Enterococcus faecium NR-31914 incubated for 18 to 20 hrs under aerobic condition by CLSI protocol based broth microdilution assay; type: functional; conditions: time hrs 18-20; procedure, shortened: as §1
[9] = tested on: Enterococcus faecium; assay: Antibacterial activity against Enterococcus faecium NR-31916 incubated for 18 to 20 hrs under aerobic condition by CLSI protocol based broth microdilution assay; type: functional; conditions: time hrs 18-20; procedure, shortened: as §1
[10] = tested on: Enterococcus faecium; assay: Antibacterial activity against Enterococcus faecium NR-32052 incubated for 18 to 20 hrs under aerobic condition by CLSI protocol based broth microdilution assay; type: functional; conditions: time hrs 18-20; procedure, shortened: as §1
[11] = tested on: Enterococcus faecium; assay: Antibacterial activity against Enterococcus faecium NR-31971 incubated for 18 to 20 hrs under aerobic condition by CLSI protocol based broth microdilution assay; type: functional; conditions: time hrs 18-20; procedure, shortened: as §1
[12] = tested on: Enterococcus faecalis; assay: Antibacterial activity against Enterococcus faecalis HM-335 incubated for 18 to 20 hrs under aerobic condition by CLSI protocol based broth microdilution assay; type: functional; conditions: time hrs 18-20; procedure, shortened: as §1
[13] = tested on: Enterococcus faecium; assay: Antibacterial activity against Enterococcus faecium NR-31972 incubated for 18 to 20 hrs under aerobic condition by CLSI protocol based broth microdilution assay; type: functional; conditions: time hrs 18-20; procedure, shortened: as §1
[14] = tested on: Enterococcus faecalis; assay: Antibacterial activity against Enterococcus faecalis NR-31975 incubated for 18 to 20 hrs under aerobic condition by CLSI protocol based broth microdilution assay; type: functional, organism-based; conditions: time hrs 18-20; procedure, shortened: as §1
[15] = tested on: Enterococcus faecalis; assay: Antibacterial activity against Enterococcus faecalis NR-31970 incubated for 18 to 20 hrs under aerobic condition by CLSI protocol based broth microdilution assay; type: functional, organism-based; conditions: time hrs 18-20; procedure, shortened: as §1
[16] = tested on: Enterococcus faecalis; assay: Antibacterial activity against Enterococcus faecalis HM-334 incubated for 18 to 20 hrs under aerobic condition by CLSI protocol based broth microdilution assay; type: functional; conditions: time hrs 18-20; procedure, shortened: as §1
[17] = tested on: Caco-2; assay: Cytotoxicity against human Caco2 cells at 128 ug/ml incubated for 2 hrs by MTS assay; type: cell-based; conditions: caco-2, 2 h, dose 128 µg/ml
Procedure, shortened: (§3)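 Caco-2 cells maintained in DMEM with 10% FBS, non-essential amino acids and penicillin-streptomycin at 37 °C, 5% CO₂. Compound exposure for 2 h in serum-free medium at several concentrations; DMSO-matched controls. Viability expressed relative to DMSO controls (mean ± SD), and CC₅₀ derived.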

[18] = Cytotoxicity against human Caco2 cells incubated for 2 hrs by MTS assay; type: cell-based; conditions: Caco-2 cells; procedure, shortened: as §3

MIC [1]: 1 µg/mL (≈ 4.23 µM)
inhibition [2]: Active
inhibition [3]: inactive
Structure (SMILES): CCC(=O)Nc1nnc(S(N)(=O)=O)s1 [PROPAZOLAMIDE]

Structure (SMILES): CN[C@H](CC(C)C)C(=O)N[C@H]1C(=O)N[C@@H](CC(N)=O)C(=O)N[C@H]2C(=O)N[C@H]3C(=O)N[C@H](C(=O)N[C@H](C(=O)O)c4cc(O)cc(O)c4-c4cc3ccc4O)[C@H](O)c3ccc(c(Cl)c3)Oc3cc2cc(c3O[C@@H]2O[C@H](CO)[C@@H](O)[C@H](O)[C@H]2O[C@H]2C[C@](C)(N)[C@H](O)[C@H](C)O2)Oc2ccc(cc2Cl)[C@H]1O [VANCOMYCIN]
MIC [4]: 64 µg/mL (≈ 44.2 µM)
MIC [5]: 32 µg/mL (≈ 22.1 µM)
MIC [6]: > 64 µg/mL
MIC [7]: 64 µg/mL (≈ 44.2 µM)
MIC [8]: 64 µg/mL (≈ 44.2 µM)
MIC [9]: > 64 µg/mL
MIC [10]: 64 µg/mL (≈ 44.2 µM)
MIC [11]: 64 µg/mL (≈ 44.2 µM)
MIC [12]: > 64 µg/mL
MIC [13]: > 64 µg/mL

MIC [1]: 1 µg/mL (≈ 3.43 µM)
inhibition [2]: Active
inhibition [3]: inactive
Structure (SMILES): NS(=O)(=O)c1nnc(NC(=O)CN2CCCC2)s1

MIC [1]: 2 µg/mL (≈ 8.06 µM)
Structure (SMILES): NS(=O)(=O)c1nnc(NC(=O)C2CC2)s1
Activity [14]: Active
Activity [15]: Active

MIC [1]: > 64 µg/mL
Structure (SMILES): CC(=O)Nc1nnc(S(C)(=O)=O)s1

MIC [1]: > 64 µg/mL
Structure (SMILES): NS(=O)(=O)c1nnc(NCc2ccccc2)s1

MIC [1]: 0.25 µg/mL (≈ 0.821 µM)
Structure (SMILES): CC1CCC(C(=O)Nc2nnc(S(N)(=O)=O)s2)CC1 (stereo not given)

MIC [1]: 0.015 µg/mL (≈ 0.0513 µM)
MIC [4]: 0.015 µg/mL (≈ 0.0513 µM)
MIC [5]: 0.06 µg/mL (≈ 0.205 µM)
MIC [6]: 0.03 µg/mL (≈ 0.103 µM)
MIC [7]: 0.03 µg/mL (≈ 0.103 µM)
MIC [8]: 0.03 µg/mL (≈ 0.103 µM)
MIC [9]: 0.06 µg/mL (≈ 0.205 µM)
MIC [10]: 0.03 µg/mL (≈ 0.103 µM)
MIC [11]: 0.03 µg/mL (≈ 0.103 µM)
MIC [12]: 0.015 µg/mL (≈ 0.0513 µM)
MIC [16]: 0.015 µg/mL (≈ 0.0513 µM)
inhibition [2]: Active
inhibition [3]: inactive
MIC [13]: 0.03 µg/mL (≈ 0.103 µM)
Structure (SMILES): CCCCCCC(=O)Nc1nnc(S(N)(=O)=O)s1
Activity [14]: Active
Activity [15]: Active
Activity [17]: Non-Toxic
CC50 at 2 h [18]: > 128 µg/mL

MIC [1]: 8 µg/mL (≈ 25 µM)
inhibition [2]: Active
inhibition [3]: inactive
Structure (SMILES): CN1CCN(CC(=O)Nc2nnc(S(N)(=O)=O)s2)CC1

MIC [1]: 0.5 µg/mL (≈ 2 µM)
inhibition [2]: Active
inhibition [3]: inactive
Structure (SMILES): CCCC(=O)Nc1nnc(S(N)(=O)=O)s1

MIC [1]: 1 µg/mL (≈ 3.27 µM)
Structure (SMILES): NS(=O)(=O)c1nnc(NC(=O)CN2CCCCC2)s1

MIC [1]: 0.25 µg/mL (≈ 0.905 µM)
MIC [4]: 0.5 µg/mL (≈ 1.81 µM)
MIC [5]: 0.5 µg/mL (≈ 1.81 µM)
MIC [6]: 0.5 µg/mL (≈ 1.81 µM)
MIC [7]: 0.5 µg/mL (≈ 1.81 µM)
MIC [8]: 0.5 µg/mL (≈ 1.81 µM)
MIC [9]: 0.5 µg/mL (≈ 1.81 µM)
MIC [10]: 0.5 µg/mL (≈ 1.81 µM)
MIC [11]: 1 µg/mL (≈ 3.62 µM)
MIC [12]: 0.5 µg/mL (≈ 1.81 µM)
MIC [16]: 0.5 µg/mL (≈ 1.81 µM)
inhibition [2]: Active
inhibition [3]: inactive
MIC [13]: 1 µg/mL (≈ 3.62 µM)
Structure (SMILES): NS(=O)(=O)c1nnc(NC(=O)C2CCCC2)s1
Activity [14]: Active
Activity [15]: Active
Activity [17]: Non-Toxic
CC50 at 2 h [18]: > 128 µg/mL

MIC [1]: 1 µg/mL (≈ 4 µM)
inhibition [2]: Active
inhibition [3]: inactive
Structure (SMILES): CC(C)C(=O)Nc1nnc(S(N)(=O)=O)s1

MIC [1]: > 64 µg/mL
Structure (SMILES): NS(=O)(=O)c1nnc(NCC2CCCCC2)s1

MIC [1]: 0.25 µg/mL (≈ 0.905 µM)
Structure (SMILES): NS(=O)(=O)c1nnc(NC(=O)CC2CCC2)s1
